Results published in ChEMBL document CHEMBL1157589, “Antifungal 3,5-disubstituted furanones: From 5-acyloxymethyl to 5-alkylidene derivatives” (Bioorg Med Chem, 2010).
pIC50: −log10 of the molar value. Converted amounts (≈) assume the structure as drawn.

Legend:
[1] = test system: Candida albicans; experiment: Antifungal activity against Candida albicans ATCC 44859 after 48 hrs by microdilution method; type: functional; settings: ATCC 44859, 48 h
Method in brief: (§1)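 Yeasts held on Sabouraud dextrose agar. MIC by NCCLS M27-A broth microdilution in RPMI 1640 with L-glutamine, buffered with 0.165 M MOPS to pH 7.0. Compounds in DMSO (≤2% final), twofold dilutions 500–0.48. Final inoculum 5 × 10³ ± 0.2 cfu mL⁻¹. Incubated at 35 °C; absorbance at 540 nm read at 24 and 48 h. MIC is 80% growth inhibition versus control; run twice in duplicate.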

[2] = test system: Candida albicans; experiment: Antifungal activity against Candida albicans ATCC 90028 after 24 hrs by microdilution method; type: functional; settings: ATCC 90028, 24 h; method in brief: as §1
[3] = test system: Candida albicans; experiment: Antifungal activity against Candida albicans ATCC 90028 after 48 hrs by microdilution method; type: functional; settings: ATCC 90028, 48 h; method in brief: as §1
[4] = test system: Candida parapsilosis; experiment: Antifungal activity against Candida parapsilosis ATCC 22019 after 24 hrs by microdilution method; type: functional; settings: Lodderomyces parapsilosis, ATCC 22019, 24 h; method in brief: as §1
[5] = test system: Candida parapsilosis; experiment: Antifungal activity against Candida parapsilosis ATCC 22019 after 48 hrs by microdilution method; type: functional; settings: Lodderomyces parapsilosis, ATCC 22019, 48 h; method in brief: as §1
[6] = test system: Pichia kudriavzevii; experiment: Antifungal activity against Candida krusei ATCC 6258 after 24 hrs by microdilution method; type: functional; settings: ATCC 6258, 24 h; method in brief: as §1
[7] = test system: Pichia kudriavzevii; experiment: Antifungal activity against Candida krusei ATCC 6258 after 48 hrs by microdilution method; type: functional; settings: ATCC 6258, 48 h; method in brief: as §1
[8] = test system: Pichia kudriavzevii; experiment: Antifungal activity against Candida krusei E28 after 24 hrs by microdilution method; type: functional; settings: E28, 24 h; method in brief: as §1
[9] = test system: Pichia kudriavzevii; experiment: Antifungal activity against Candida krusei E28 after 48 hrs by microdilution method; type: functional; settings: E28, 48 h; method in brief: as §1
[10] = test system: Candida tropicalis; experiment: Antifungal activity against Candida tropicalis 156 after 24 hrs by microdilution method; type: functional; settings: Candida tropicalis, 156, 24 h; method in brief: as §1
[11] = test system: Candida tropicalis; experiment: Antifungal activity against Candida tropicalis 156 after 48 hrs by microdilution method; type: functional; settings: Candida tropicalis, 156, 48 h; method in brief: as §1
[12] = test system: Nakaseomyces glabratus; experiment: Antifungal activity against Candida glabrata 20/I after 24 hrs by microdilution method; type: functional; method in brief: as §1
[13] = test system: Nakaseomyces glabratus; experiment: Antifungal activity against Candida glabrata 20/I after 48 hrs by microdilution method; type: functional; method in brief: as §1
[14] = test system: Clavispora lusitaniae; experiment: Antifungal activity against Candida lusitaniae 2446/I after 24 hrs by microdilution method; type: functional; method in brief: as §1
[15] = test system: Clavispora lusitaniae; experiment: Antifungal activity against Candida lusitaniae 2446/I after 48 hrs by microdilution method; type: functional; method in brief: as §1
[16] = test system: Trichosporon beigelii; experiment: Antifungal activity against Trichosporon beigelii 1188 after 24 hrs by microdilution method; type: functional; settings: Trichosporon beigelii, 1188, 24 h; method in brief: as §1
[17] = test system: Trichosporon beigelii; experiment: Antifungal activity against Trichosporon beigelii 1188 after 48 hrs by microdilution method; type: functional; settings: Trichosporon beigelii, 1188, 48 h; method in brief: as §1
[18] = test system: Aspergillus fumigatus; experiment: Antifungal activity against Aspergillus fumigatus 231 after 24 hrs by microdilution method; type: functional; settings: Aspergillus fumigatus, 231, 24 h
Method in brief: (§2)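 Filamentous strains held on Sabouraud dextrose agar. NCCLS M27-A broth microdilution in RPMI 1640 with L-glutamine and 0.165 M MOPS, pH 7.0. DMSO diluent ≤2% final; twofold dilutions 500–0.48. Inoculum 5 × 10³ ± 0.2 cfu mL⁻¹ final.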

[19] = test system: Aspergillus fumigatus; experiment: Antifungal activity against Aspergillus fumigatus 231 after 48 hrs by microdilution method; type: functional; settings: Aspergillus fumigatus, 231, 48 h; method in brief: as §2
[20] = test system: Lichtheimia corymbifera; experiment: Antifungal activity against Absidia corymbifera 272 after 24 hrs by microdilution method; type: functional; settings: Lichtheimia corymbifera, 272, 24 h; method in brief: as §2
[21] = test system: Lichtheimia corymbifera; experiment: Antifungal activity against Absidia corymbifera 272 after 48 hrs by microdilution method; type: functional; settings: Lichtheimia corymbifera, 272, 48 h; method in brief: as §2
[22] = test system: Trichophyton mentagrophytes; experiment: Antifungal activity against Trichophyton mentagrophytes 445 after 72 hrs by microdilution method; type: functional; settings: Trichophyton mentagrophytes, 445, 72 h
Method in brief: (§3)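 Dermatophyte held on Sabouraud dextrose agar. M27-A microdilution in MOPS-buffered (0.165 M, pH 7.0) RPMI 1640 with L-glutamine. DMSO ≤2% final; twofold dilutions 500–0.48. Inoculum 5 × 10³ ± 0.2 cfu mL⁻¹ final. Incubated at 35 °C; MIC read visually at 72 and 120 h as 80% inhibition of control growth; determined twice in duplicate.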

[23] = test system: Trichophyton mentagrophytes; experiment: Antifungal activity against Trichophyton mentagrophytes 445 after 120 hrs by microdilution method; type: functional; settings: Trichophyton mentagrophytes, 445, 120 h; method in brief: as §3
[24] = test system: L1210; experiment: Cytostatic activity against mouse L1210 cells after 72 hrs by XTT assay; type: functional, cell-based
Method in brief: (§4)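 Leukemia cells (L1210 ATCC CCL 219, CCRF-CEM ATCC CCL 119, HL-60 ATCC CCL 240) grown in 24-well plates in RPMI 1640 with fetal calf serum. Growth assessed 72 h after drug addition. Viability measured by XTT spectrophotometric assay; potency given as IC50.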

[25] = test system: HL-60; experiment: Cytostatic activity against human HL60 cells after 72 hrs by XTT assay; type: functional, cell-based; settings: for pIC50: Homo sapiens, HL-60, 72 h, read-out: IC50; method in brief: as §4
[26] = test system: CCRF-CEM; experiment: Cytostatic activity against human CCRF-CEM cells after 72 hrs by XTT assay; type: functional, cell-based; settings: Homo sapiens, CCRF-CEM, 72 h; read-out: IC50; method in brief: as §4
[27] = test system: Candida albicans; experiment: Antifungal activity against Candida albicans ATCC 44859 after 24 hrs by microdilution method; type: functional; settings: ATCC 44859, 24 h; method in brief: as §1
[28] = test system: HeLa S3; experiment: Cytostatic activity against human HeLaS3 cells after 48 hrs by XTT assay; settings: Homo sapiens, HeLa S3, 48 h; read-out: IC50
[29] = test system: HeLa S3; experiment: Cytostatic activity against human HeLaS3 cells after 72 hrs by XTT assay; type: functional, cell-based

Row | MIC80 [1] | MIC80 [2] | MIC80 [3] | MIC80 [4] | MIC80 [5] | MIC80 [6] | MIC80 [7] | MIC80 [8] | MIC80 [9] | MIC80 [10] | MIC80 [11] | MIC80 [12] | MIC80 [13] | MIC80 [14] | MIC80 [15] | MIC80 [16] | MIC80 [17] | MIC80 [18] | MIC80 [19] | MIC80 [20] | Compound | further results
1 | 31.2 µM (≈ 10.1 µg/mL) | 31.2 µM (≈ 10.1 µg/mL) | 62.5 µM (≈ 20.2 µg/mL) | 31.2 µM (≈ 10.1 µg/mL) | 62.5 µM (≈ 20.2 µg/mL) | 7.81 µM (≈ 2.52 µg/mL) | 62.5 µM (≈ 20.2 µg/mL) | 62.5 µM (≈ 20.2 µg/mL) | 62.5 µM (≈ 20.2 µg/mL) | 31.2 µM (≈ 10.1 µg/mL) | 125 µM (≈ 40.4 µg/mL) | 31.2 µM (≈ 10.1 µg/mL) | 62.5 µM (≈ 20.2 µg/mL) | 62.5 µM (≈ 20.2 µg/mL) | 125 µM (≈ 40.4 µg/mL) | 31.2 µM (≈ 10.1 µg/mL) | 31.2 µM (≈ 10.1 µg/mL) | 15.6 µM (≈ 5.05 µg/mL) | 31.2 µM (≈ 10.1 µg/mL) | 31.2 µM (≈ 10.1 µg/mL) | CC(=O)OC/C=C1/C=C(c2ccc(Br)cc2)C(=O)O1 | MIC80 [21]: 31.2 µM (≈ 10.1 µg/mL); MIC80 [22]: 7.81 µM (≈ 2.52 µg/mL); MIC80 [23]: 15.6 µM (≈ 5.05 µg/mL); IC50 ([24]; l1210): Not Active; IC50 ([25]; hl-60): Not Active; pIC50 [26]: 5.36; MIC80 [27]: 7.81 µM (≈ 2.52 µg/mL); pIC50 [28]: 5.38
2 | 1.95 µM (≈ 0.759 µg/mL) | 0.97 µM (≈ 0.378 µg/mL) | 3.9 µM (≈ 1.52 µg/mL) | 7.81 µM (≈ 3.04 µg/mL) | 15.6 µM (≈ 6.08 µg/mL) | 7.81 µM (≈ 3.04 µg/mL) | 15.6 µM (≈ 6.08 µg/mL) | 7.81 µM (≈ 3.04 µg/mL) | 15.6 µM (≈ 6.08 µg/mL) | 3.9 µM (≈ 1.52 µg/mL) | 7.81 µM (≈ 3.04 µg/mL) | 0.97 µM (≈ 0.378 µg/mL) | 1.95 µM (≈ 0.759 µg/mL) | 3.9 µM (≈ 1.52 µg/mL) | 7.81 µM (≈ 3.04 µg/mL) | 7.81 µM (≈ 3.04 µg/mL) | 15.6 µM (≈ 6.08 µg/mL) | 1.95 µM (≈ 0.759 µg/mL) | 3.9 µM (≈ 1.52 µg/mL) | 15.6 µM (≈ 6.08 µg/mL) | O=C1OC(COc2ccc(C(=O)O)cc2)C=C1c1ccc(Br)cc1 (stereo not drawn) | MIC80 [21]: 62.5 µM (≈ 24.3 µg/mL); MIC80 [22]: 0.97 µM (≈ 0.378 µg/mL); MIC80 [23]: 0.97 µM (≈ 0.378 µg/mL); pIC50 ([24]; Mus musculus, L1210, 72 h, read-out: IC50): 4.91; pIC50 [25]: 4.71; pIC50 [26]: 5.06; MIC80 [27]: 0.48 µM (≈ 0.187 µg/mL); pIC50 [28]: 5.57
3 | 31.2 µM (≈ 8.85 µg/mL) | 31.2 µM (≈ 8.85 µg/mL) | 31.2 µM (≈ 8.85 µg/mL) | 125 µM (≈ 35.4 µg/mL) | 250 µM (≈ 70.8 µg/mL) | 250 µM (≈ 70.8 µg/mL) | 250 µM (≈ 70.8 µg/mL) | 250 µM (≈ 70.8 µg/mL) | 500 µM (≈ 142 µg/mL) | 62.5 µM (≈ 17.7 µg/mL) | 62.5 µM (≈ 17.7 µg/mL) | 125 µM (≈ 35.4 µg/mL) | 125 µM (≈ 35.4 µg/mL) | 62.5 µM (≈ 17.7 µg/mL) | 125 µM (≈ 35.4 µg/mL) | 62.5 µM (≈ 17.7 µg/mL) | 125 µM (≈ 35.4 µg/mL) | 31.2 µM (≈ 8.85 µg/mL) | 62.5 µM (≈ 17.7 µg/mL) | 125 µM (≈ 35.4 µg/mL) | COCC1C=C(c2ccc(Br)cc2)C(=O)O1 (stereo not drawn) | MIC80 [21]: 250 µM (≈ 70.8 µg/mL); MIC80 [22]: 31.2 µM (≈ 8.85 µg/mL); MIC80 [23]: 31.2 µM (≈ 8.85 µg/mL); pIC50 [25]: 4.80; IC50 [29]: Not Active; pIC50 [26]: 5.66; MIC80 [27]: 15.6 µM (≈ 4.42 µg/mL)
